Assay results reported in ChEMBL document CHEMBL5108058 (J Med Chem, 2022).

How the values were obtained:
SARS-CoV-2 [1] = test: Antiviral activity against SARS-Cov2 […] infected in Calu-3 cells assessed as reduction in viral particle release measured after 24 hrs; format: functional, organism-based; settings: Severe acute respiratory syndrome coronavirus 2, Calu-3, 24 h
SARS-CoV-2 [2] = test: Antiviral activity against SARS-CoV-2-GHB-03021/2020 infected in African green monkey Vero E6 cells assessed as reduction in cytopathic effect pre-infected with virus on day 0 followed by compound addition on day 1 and measured after 4 days post infection in presence of CP-100356 by MTS assay; format: functional, organism-based; settings: Severe acute respiratory syndrome coronavirus 2, GHB-03021/2020, Vero C1008
SARS-CoV-2 [3] = test: Antiviral activity against SARS-CoV-2-BetaCoV/belgium/GHB-03021/2020 infected in human Huh-7 cells assessed as reduction in cytopathic effect pre-infected with virus on day 0 followed by compound addition on day 1 and measured after 4 days post infection by MTT assay; format: functional, organism-based; settings: Severe acute respiratory syndrome coronavirus 2, BetaCoV/belgium/GHB-03021/2020, Huh-7
SARS-CoV-2 [4] = test: Antiviral activity against SARS-CoV-2-alphaB.1.1.7 infected in human A549 cells expressing ACE2 and TMPRSS2 assessed as reduction in cytopathic effect pre-infected with virus on day 0 followed by compound addition on day 1 and measured after 4 days post infection by MTS assay; format: functional, organism-based; settings: Severe acute respiratory syndrome coronavirus 2, alphaB.1.1.7, A549
Vero C1008 = test: Cytotoxicity against African green monkey Vero E6 cells assessed as reduction in cell viability; format: toxicity, cell-based; settings: chlorocebus sabaeus
In short: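 VeroE6-eGFP cells maintained in DMEM with 10% FBS and G418. Compound toxicity measured without virus by standard MTS assay in parallel with the antiviral test. At least two independent dose–response curves.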

[5] = Tmax in CD-1 mouse plasma at 25 mg/kg, INH using nebulizer measured at 0.25 to 24 hrs; format: ADME, organism-based; settings: in vivo, inhaled_or_intranasal, time 0.25-24 hrs
In short: (§1)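 Male outbred CD-1 mice, 4 weeks old. Compound in a DOPS liposomal formulation (1 mM DOPS final), 25 mg/kg by nebulizer inhalation. Mice euthanized at 0.25, 0.5, 1, 2, 4, 8 and 24 h for heart blood (EDTA plasma), bronchoalveolar lavage and lung homogenate. ELF levels derived from BALF by urea method; non-compartmental PK analysis.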

[6] = Cmax in CD-1 mouse plasma at 25 mg/kg, INH using nebulizer measured at 0.25 to 24 hrs; format: ADME, organism-based; set-up: dose 25 mg/kg, time 0.25-24 hrs, route inh; settings: in vivo, inhaled_or_intranasal; in short: as §1
[7] = AUC (0 to t) in CD-1 mouse plasma at 25 mg/kg, INH using nebulizer measured at 0.25 to 24 hrs; format: ADME, organism-based; set-up: time lower 0.25 hrs, dose 25 mg/kg, time upper 24 hrs, route inh; settings: in vivo, inhaled_or_intranasal; in short: as §1
[8] = Observed apparent volume of distribution in CD-1 mouse plasma at 25 mg/kg, INH using nebulizer measured at 0.25 to 24 hrs; format: ADME, organism-based; settings: in vivo, inhaled_or_intranasal, time 0.25-24 hrs; in short: as §1
[9] = Apparent oral clearance in CD-1 mouse plasma at 25 mg/kg, INH using nebulizer measured at 0.25 to 24 hrs; format: ADME, organism-based; settings: time 0.25-24 hrs; in short: as §1
[10] = Cmax in CD-1 mouse BALF at 25 mg/kg, INH using nebulizer measured at 5 hrs; format: ADME, organism-based, Bronchoalveolar lavage; set-up: time 5 hrs, dose 25 mg/kg, route inh; settings: in vivo, inhaled_or_intranasal
[11] = AUC (0 to t) in CD-1 mouse BALF at 25 mg/kg, INH using nebulizer measured at 5 hrs; format: ADME, organism-based, Bronchoalveolar lavage; set-up: dose 25 mg/kg, time 5 hrs, route inh; settings: in vivo, inhaled_or_intranasal
[12] = Cmax in CD-1 mouse Epithelial lining fluid at 25 mg/kg, INH using nebulizer measured at 0.25 to 24 hrs; format: ADME, organism-based; set-up: time lower 0.25 hrs, dose 25 mg/kg, time upper 24 hrs, route inh; settings: in vivo, inhaled_or_intranasal; in short: as §1
[13] = AUC (0 to t) in CD-1 mouse Epithelial lining fluid at 25 mg/kg, INH using nebulizer measured at 0.25 to 24 hrs; format: ADME, organism-based; set-up: time upper 24 hrs, dose 25 mg/kg, time lower 0.25 hrs, route inh; settings: in vivo, inhaled_or_intranasal; in short: as §1
[14] = Cmax in CD-1 mouse lung at 25 mg/kg, INH using nebulizer measured at 0.25 to 24 hrs; format: ADME, organism-based; set-up: dose 25 mg/kg, time 0.25-24 hrs, route inh; settings: inhaled or intranasal; in short: as §1
[15] = Tmax in CD-1 mouse plasma at 100 mg/kg, po measured at 0.5 to 3 hrs; format: ADME, organism-based; settings: in vivo, time 0.5-3 hrs
In short: (§2)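 Male CD-1 mice, 4 weeks old, given 100 mg/kg by intragastric gavage in DOPS liposomal formulation (1 mM DOPS final). Tail-vein blood sampled at 0.5, 1 and 3 h; terminal heart blood, BALF and lungs at 5 h. EDTA plasma kept at −80 °C until analysis; parameters by non-compartmental analysis.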

[16] = Cmax in CD-1 mouse plasma at 100 mg/kg, po measured at 0.5 to 3 hrs; format: ADME, organism-based; set-up: time 0.5-3 hrs, dose 100 mg/kg, route po; settings: in vivo; in short: as §2
[17] = AUC (0 to t) in CD-1 mouse plasma at 100 mg/kg, po measured at 0.5 to 3 hrs; format: ADME, organism-based; set-up: time lower 0.5 hrs, dose 100 mg/kg, time upper 3 hrs, route po; settings: in vivo; in short: as §2
[18] = Observed apparent volume of distribution in CD-1 mouse plasma at 100 mg/kg, po measured at 0.5 to 3 hrs; format: ADME, organism-based; settings: in vivo, time 0.5-3 hrs; in short: as §2
[19] = Half life in CD-1 mouse plasma at 100 mg/kg, po measured at 0.5 to 3 hrs; format: ADME, organism-based; settings: in vivo, time 0.5-3 hrs; in short: as §2
[20] = MRT in CD-1 mouse plasma at 100 mg/kg, po measured at 0.5 to 3 hrs; format: ADME, organism-based; settings: in vivo, time 0.5-3 hrs; in short: as §2
[21] = Oral bioavailability in CD-1 mouse at 100 mg/kg measured at 0.5 to 3 hrs; format: ADME, organism-based; settings: in vivo, time 0.5-3 hrs; in short: as §2
SARS-CoV-2 [22] = test: Antiviral activity against SARS-Cov2 […] infected in Calu-3 cells assessed as viral plaque reduction; format: functional, organism-based; settings: Severe acute respiratory syndrome coronavirus 2, Calu-3

CC(C)(C)OC(=O)Nc1cccn([C@@H](CC2CC2)C(=O)N[C@@H](C[C@@H]2CCNC2=O)C(=O)C(=O)NCc2ccccc2)c1=O showed an EC50 (SARS-CoV-2 [1]) of 2400 nM, an EC50 (SARS-CoV-2 [2]) of 1300 nM and an EC50 (SARS-CoV-2 [3]) of 3400 nM. For the same compound, the EC50 (SARS-CoV-2 [4]) was 840 nM, the CC50 (Vero C1008) was greater than 100000 nM and the Tmax [5] was 0.33 h. The Cmax [6] was 236.47 ng/mL, the AUCt [7] was 2.89663 µg·h/mL and the Vz/F [8] was 141.07 L/kg. For the same compound, the CL/F [9] was 83.9 mL/min/kg, the Cmax [10] was 2330.33 ng/mL and the AUCt [11] was 5.1622 µg·h/mL. The Cmax [12] was 433520 ng/mL, the AUCt [13] was 1042.34 µg·h/mL and the Cmax [14] was 262000 ng/g. It also gave a Tmax [15] of 2.5 h, a Cmax [16] of 357 ng/mL and an AUCt [17] of 1.06149 µg·h/mL. For the same compound, the Vz/F [18] was 131.34 L/kg, the t1/2 [19] was 1.3 h and the MRT [20] was 2.57 h. The bioavailability [21] was 17%.

Compound CC(C)(C)OC(=O)Nc1cccn(C(CC2CC2)C(=O)N[C@@H](C[C@@H]2CCNC2=O)C(=O)C(=O)NCc2ccccc2)c1=O (mixture of isomers) has an EC50 (SARS-CoV-2 [22]) of 4000 nM.
